These results are taken from PubChem BioAssay.

Active and inactive are the calls of the source. Cut-off read from the data, not from the text of the source, unless noted: active = inhibition above about 30%; inactive = the rest.

The nature of assay [1]: Her2 expression decrease, cell viability multiplex – SKBR3 breast tumor cells, AlphaScreen, ATP viability, primary screen (AID 461;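 active = Her2 level under about 52% in both replicate screens, with viability over 70% of control, limit read from the data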;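 for Her2 level: lower value means less Her2 protein in the cells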;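 for viability: percent of carrier control wells set as 100% viability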). As to conditions: SKBR3 Her2 protein level, 18-24 h, measured here: SKBR3 viability, ATP luminescence, at 10 µM.
The target of assay [2] is Receptor tyrosine-protein kinase erbB-2 (Homo sapiens) (UniProt P04626). The assay is described as above. The following applies: 18-24 h, at 10 µM, stronger effect = lower value.
Chain of Receptor tyrosine-protein kinase erbB-2 (Homo sapiens) (P04626 whole entry, looked up): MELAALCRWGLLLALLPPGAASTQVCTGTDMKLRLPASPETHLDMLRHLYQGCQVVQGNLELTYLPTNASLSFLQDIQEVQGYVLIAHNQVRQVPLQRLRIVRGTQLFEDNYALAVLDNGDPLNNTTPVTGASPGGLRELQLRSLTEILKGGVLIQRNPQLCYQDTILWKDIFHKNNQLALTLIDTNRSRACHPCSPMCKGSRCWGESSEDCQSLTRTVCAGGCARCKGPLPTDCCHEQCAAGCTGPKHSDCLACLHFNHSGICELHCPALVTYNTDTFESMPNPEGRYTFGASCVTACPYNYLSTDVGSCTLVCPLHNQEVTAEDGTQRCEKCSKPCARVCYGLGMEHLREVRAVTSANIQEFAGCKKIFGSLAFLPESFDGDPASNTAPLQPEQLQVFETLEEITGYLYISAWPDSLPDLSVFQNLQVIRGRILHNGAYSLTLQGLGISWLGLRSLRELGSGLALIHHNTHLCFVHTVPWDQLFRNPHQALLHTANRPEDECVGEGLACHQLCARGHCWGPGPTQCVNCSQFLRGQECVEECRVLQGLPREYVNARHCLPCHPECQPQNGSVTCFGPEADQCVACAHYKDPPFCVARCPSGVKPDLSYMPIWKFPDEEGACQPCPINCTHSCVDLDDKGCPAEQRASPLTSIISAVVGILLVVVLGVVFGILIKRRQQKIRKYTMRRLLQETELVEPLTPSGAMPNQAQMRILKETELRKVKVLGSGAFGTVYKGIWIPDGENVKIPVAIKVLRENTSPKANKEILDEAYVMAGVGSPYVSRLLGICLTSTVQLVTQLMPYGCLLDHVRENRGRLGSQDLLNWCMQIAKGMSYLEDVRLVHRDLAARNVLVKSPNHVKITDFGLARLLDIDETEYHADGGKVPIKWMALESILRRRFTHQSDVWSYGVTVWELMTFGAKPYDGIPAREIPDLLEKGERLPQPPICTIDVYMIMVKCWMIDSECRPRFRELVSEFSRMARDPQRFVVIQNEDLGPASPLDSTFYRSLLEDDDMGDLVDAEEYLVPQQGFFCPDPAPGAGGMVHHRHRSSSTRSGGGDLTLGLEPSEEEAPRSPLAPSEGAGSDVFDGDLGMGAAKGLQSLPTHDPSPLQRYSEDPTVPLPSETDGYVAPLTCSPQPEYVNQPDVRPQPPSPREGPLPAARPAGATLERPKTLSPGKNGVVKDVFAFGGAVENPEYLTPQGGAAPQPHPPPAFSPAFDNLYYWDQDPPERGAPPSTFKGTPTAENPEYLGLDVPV
The nature of assay [3]: reduced viability of SK-BR-3 breast cancer cells – cell-based, 24 h, human, pilot screen (AID 572;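 active = viability at or below 10% of carrier control in both of two separate runs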;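 note: compound exposure lasted between 18 and 24 h rather than exactly 24 h; 100% = carrier-treated control wells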). As to conditions: SK-BR-3 viability, CellTiter-Glo luminescence, at 10 µM, stronger effect = lower value. (In general: Cellular ATP, detected with luciferase, serves as a proxy for viable cell number.)
A short description of assay [4]: HUVEC growth inhibition – cell-based, human, primary screen (AID 575;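 active = viability at or below 30% in both replicate assays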;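 note: 100% = median of untreated cell wells with 0.1% DMSO on each plate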). As to conditions: HUVEC proliferation, CellTiter-Glo luminescence, 72 h; at 10 µM; stronger effect = lower value. Put shortly:
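Assay system: Primary human umbilical vein endothelial cells | Quantity: 1250 cells per well | Medium: Supplemented EBM, 2% fetal bovine serum | Detection: CellTiter-Glo luminescence measuring cellular ATP | Read-out: % viability vs DMSO wells | Plate: Collagen-coated 384-well format | Times: 72 h exposure, 37 °C, 5% CO2, 30 min RT equilibration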

A short description of assay [5]: H69AR cell proliferation blockers – human, duplicate replicates, primary screen (AID 580;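 active = viability at or under a set limit in both replicates, limit being median viability minus 3 SD, cut at about 48% in these data, passing the limit was not always enough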;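 note: 100% = mean luminescence of untreated wells and 0% = no signal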). The following applies: H69AR lung tumor cells viability, ATP luminescence, 72 h; at 10 µM; stronger effect = lower value.
Assay [6] in a line: MRP1 drug-resistance reversers in H69AR cells – cell-based, doxorubicin co-treatment, pilot screen (AID 601;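 active = viability loss from added drug above about 55%, and viability with drug at most 40%, in both replicates, limit read from the data, passing the limit was not always enough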). As to conditions: CellTiter-Glo, 72 h, at 10 µM; for differential viability (reversal): stronger effect = higher value.
The nature of assay [7]: yeast transport mutant growth inhibition pilot in 384-well plates, post-Golgi transport modulator project (AID 636; in the data active = inhibition above about 31%). As to conditions: absorbance 615 nm, about 18 h, stronger effect = higher value.
Assay [8] is described as follows: growth suppression of yeast trafficking mutant, preliminary HTS, modulators of trafficking downstream of Golgi apparatus project, 1536-format plate, OD 615 nm (AID 637). The following applies: yeast transport mutant growth, absorbance 615 nm, 18 h; stronger effect = higher value.
The mark [9] stands for this setting: H69AR cells + 2 uM doxorubicin, measured here: viability with 2 uM doxorubicin, stronger effect = lower value.
Where [10] appears, read: H69AR cells, compound alone cytotoxicity.

In general, viability refers to a read-out of living cells in per cent, often relative to untreated cells. For orientation: inhibition means the relative decrease from the control value, in per cent. For `Cc1cc(C)cc(NC(=O)CCNS(=O)(=O)c2ccc3c(c2)oc(=O)n3C)c1`, the viability was 118% in assay [1]; 118% (inactive) in assay [3]; 95.8% (inactive) in assay [4]; 94.9% (inactive) in assay [5]; 97% in assay [6] (setting [9]); 94.9% in assay [6] (setting [10]). In addition, the Her2 level in assay [2] was 112% (inactive). Besides, the differential viability (reversal) in assay [6] (H69AR cells + 2 uM doxorubicin) was -2.07% (inactive). The values for the inhibition in assay [7] and in assay [8] were -6.16% (inactive) and 1.75% (inactive), respectively.
Consider `Cn1c(SCC(N)=O)nnc1C1CCN(C(=O)NCc2ccccc2)CC1`, for which the viability in assay [1] was 88%; in assay [3] it was 88% (inactive); in assay [4], 93.6% (inactive); in assay [5] it was 88.3% (inactive); in assay [6] (setting [9]), 87.8%; in assay [6] (setting [10]), 88.3%. Also, in assay [2], the Her2 level is 103% (inactive). For the same compound, the differential viability (reversal) in assay [6] (H69AR cells + 2 uM doxorubicin) was 0.425% (inactive). Also, the values for the inhibition in assay [7] and in assay [8] were -3.55% (inactive) and -9.5% (inactive), respectively.
With `COCCn1c(CN2CCN(c3cccc(Cl)c3)CC2)nc2c1c(=O)n(C)c(=O)n2C`, the viability was 85% in assay [1]; 85% (inactive) in assay [3]; 64.7% (inactive) in assay [4]; 72.9% (inactive) in assay [5]; 55.4% in assay [6] (setting [9]); 72.9% in assay [6] (setting [10]). In assay [2], the Her2 level was 85% (inactive). The differential viability (reversal) in assay [6] (H69AR cells + 2 uM doxorubicin) was 17.6% (inactive). For the same compound, the inhibition in assay [7] is -5.87% (inactive); in assay [8], 1.83% (inactive).
For the compound `CCc1nc(N)c(C#N)c(-c2ccc(OC)c(OC)c2)c1C`, the viability is 98.5% in assay [1]; 98.5% (inactive) in assay [3]; 91.4% (inactive) in assay [4]; 87.2% (inactive) in assay [5]; 78.1% in assay [6] (setting [9]); 87.2% in assay [6] (setting [10]). Further, the Her2 level in assay [2] was 93% (inactive). For the same compound, the differential viability (reversal) in assay [6] (H69AR cells + 2 uM doxorubicin) is 9.15% (inactive). In addition, the results for the inhibition in assay [7] and in assay [8] were -6.93% (inactive) and 3.33% (inactive), respectively.
As for `COc1cccc(-c2nc(CS(=O)CC(=O)NCCCOC(C)C)c(C)o2)c1` (stereo not given), the viability was 102% in assay [1]; 102% (inactive) in assay [3]; 118% (inactive) in assay [4]; 101% (inactive) in assay [5]; 95.1% in assay [6] (setting [9]); 101% in assay [6] (setting [10]). In assay [2], the Her2 level was 108% (inactive). In addition, the differential viability (reversal) in assay [6] (H69AR cells + 2 uM doxorubicin) was 6.34% (inactive). In addition, the inhibition was -1.6% (inactive) in assay [7] and -6.94% (inactive) in assay [8].
On to `Cc1cccc(N2CCN(Cc3c(C)n(C)n(-c4ccccc4)c3=O)CC2)c1C`, for which the viability is 83.5% in assay [1]; 83.5% (inactive) in assay [3]; 78.1% (inactive) in assay [4]; 83.9% (inactive) in assay [5]; 83.8% in assay [6] (setting [9]); 83.9% in assay [6] (setting [10]). Besides, in assay [2], the Her2 level was 88.5% (inactive). Moreover, in assay [6] (H69AR cells + 2 uM doxorubicin), the differential viability (reversal) was 0.085% (inactive). Further, the inhibition in assay [7] is -2.47% (inactive); in assay [8], -1.31% (inactive).
For `COCCNC(=O)C(C)OC(=O)c1nsc(Cl)c1Cl` (stereo not given), the viability is 103% in assay [1]; 103% (inactive) in assay [3]; 110% (inactive) in assay [4]; 99.3% (inactive) in assay [5]; 94.5% in assay [6] (setting [9]); 99.3% in assay [6] (setting [10]). Moreover, the Her2 level in assay [2] is 108% (inactive). For the same compound, the differential viability (reversal) in assay [6] (H69AR cells + 2 uM doxorubicin) is 4.84% (inactive). For the same compound, the inhibition in assay [7] was -1.08% (inactive); in assay [8], 25.7% (inactive).
For `O=C(CSc1nnc(Cc2cccs2)n1Cc1ccco1)Nc1cccc(Cl)c1`, the viability in assay [1] was 82.5%; in assay [3] it was 82.5% (inactive); in assay [4], 73.4% (inactive); in assay [5] it was 87% (inactive); in assay [6] (setting [9]) it was 95.6%; in assay [6] (setting [10]), 87%. In addition, the Her2 level in assay [2] was 64% (inactive). Moreover, in assay [6] (H69AR cells + 2 uM doxorubicin), the differential viability (reversal) is -8.62% (inactive). Further, the inhibition is -3.38% (inactive) in assay [7] and -7.5% (inactive) in assay [8].
For `CCOc1nc(SCCOc2ccccc2)nc(N(C)C)n1`, the viability is 96% in assay [1]; 96% (inactive) in assay [3]; 72.4% (inactive) in assay [4]; 107% (inactive) in assay [5]; 102% in assay [6] (setting [9]); 107% in assay [6] (setting [10]). Also, the Her2 level in assay [2] is 115% (inactive). Moreover, the differential viability (reversal) in assay [6] (H69AR cells + 2 uM doxorubicin) was 4.17% (inactive). Moreover, the inhibition was -1.84% (inactive) in assay [7] and -3.5% (inactive) in assay [8].
For `CCCN(S(=O)(=O)c1ccc(OCC)cc1)S(=O)(=O)c1cccs1`, the viability is 89% in assay [1]; 89% (inactive) in assay [3]; 88.1% (inactive) in assay [4]; 89.8% (inactive) in assay [5]; 84% in assay [6] (setting [9]); 89.8% in assay [6] (setting [10]). Also, the Her2 level in assay [2] was 100% (inactive). The differential viability (reversal) in assay [6] (H69AR cells + 2 uM doxorubicin) was 5.81% (inactive). The results for the inhibition in assay [7] and in assay [8] were 0.8% (inactive) and -10.8% (inactive), respectively.
Turning to `Clc1ccc(Cc2nn3c(-c4ccncc4)nnc3s2)cc1`, the viability in assay [1] is 99.5%; in assay [3], 99.5% (inactive); in assay [4] it was 101% (inactive); in assay [5], 96.9% (inactive); in assay [6] (setting [9]), 97%; in assay [6] (setting [10]), 96.9%. In assay [2], the Her2 level is 107% (inactive). Further, the differential viability (reversal) in assay [6] (H69AR cells + 2 uM doxorubicin) is -0.11% (inactive). The inhibition in assay [7] is -1.05% (inactive); in assay [8], 15.4% (inactive).
For `COc1cccc(C2=NOC(C(=O)Nc3ccc(C(C)=O)cc3)C2)c1` (stereo not given), the viability in assay [1] is 96%; in assay [3], 96% (inactive); in assay [4] it was 96.6% (inactive); in assay [5] it was 100% (inactive); in assay [6] (setting [9]) it was 83.6%; in assay [6] (setting [10]) it was 100%. Besides, the Her2 level in assay [2] was 98.5% (inactive). Further, the differential viability (reversal) in assay [6] (H69AR cells + 2 uM doxorubicin) is 16.6% (inactive). For the same compound, the results for the inhibition in assay [7] and in assay [8] were -1.58% (inactive) and -4.73% (inactive), respectively.
Take `CCc1cc(C)cc(OCCNC(=O)c2ncn[nH]2)c1`: the viability in assay [1] was 117%; in assay [3] it was 117% (inactive); in assay [4], 89.7% (inactive); in assay [5], 90.8% (inactive); in assay [6] (setting [9]), 81.1%; in assay [6] (setting [10]), 90.8%. Moreover, in assay [2], the Her2 level is 110% (inactive). In addition, in assay [6] (H69AR cells + 2 uM doxorubicin), the differential viability (reversal) is 9.78% (inactive). For the same compound, the inhibition is -3.95% (inactive) in assay [7] and -1.29% (inactive) in assay [8].
On to `CNC(=O)CN(C#N)c1nc(N(C)C)nc(N(C)C)n1`, for which the viability was 104% in assay [1]; 104% (inactive) in assay [3]; 98.5% (inactive) in assay [4]; 92.8% (inactive) in assay [5]; 90.2% in assay [6] (setting [9]); 92.8% in assay [6] (setting [10]). In addition, the Her2 level in assay [2] was 112% (inactive). In assay [6] (H69AR cells + 2 uM doxorubicin), the differential viability (reversal) is 2.61% (inactive). Further, the inhibition was -4.93% (inactive) in assay [7] and -6.77% (inactive) in assay [8].
On to `Cc1csc(NC(=O)CCCSc2nc3ccccc3s2)n1`, for which the viability in assay [1] was 100%; in assay [3], 100% (inactive); in assay [4] it was 62.9% (inactive); in assay [5], 96% (inactive); in assay [6] (setting [9]) it was 95.9%; in assay [6] (setting [10]), 96%. Besides, the Her2 level in assay [2] was 71% (inactive). Besides, the differential viability (reversal) in assay [6] (H69AR cells + 2 uM doxorubicin) is 0.115% (inactive). In addition, the inhibition in assay [7] was -5.87% (inactive); in assay [8] it was 5.57% (inactive).
